Data on one molecule can be found in ChEMBL document CHEMBL4680124, “2-Styryl-4-aminoquinazoline derivatives as potent DNA-cleavage, p53-activation and in vivo effective anticancer agents” (Eur J Med Chem, 2020).

Each structure is given as a SMILES string. Calls of active or inactive are those of the source. No cut-off for these calls is given here.

A short description of series [1]: Toxicity against BALB/c nude mouse xenografted with human MGC-803 cells assessed as body weight at 20 mg/kg, ip administered every 2 days and measured 3 times per week for 16 days. The class given is organism-based. As to conditions: in vivo, 384 h, time 16 day. The procedure, abridged:
(§1)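 Male BALB/c nude mice, 6 weeks old, received 5×10^6 MGC-803 cells subcutaneously in the flank. At about 80 mm3, mice were randomized (n = 6/group). They were dosed i.p. every 2 days with vehicle (5% DMSO in saline, v/v) or drug in DMSO/saline at 1.0 or 2.0 mg/mL. Body weight was recorded three times weekly; mean ± SD.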
A general note: A xenograft is tissue or cells of one species grown in another, often human tumour cells in immunodeficient mice.

Series [2] has as its system MGC-803. Put plainly: Cell cycle arrest in human MGC-803 cells assessed as accumulation at S phase at 0.125 uM after 48 hrs by propidium iodide staining-based flow cytometric analysis (reference value: 45.1 %). The format is functional. (In flow cytometry, cells or beads pass a laser one at a time.)
The test system of series [3] is MGC-803. Put plainly: Cell cycle arrest in human MGC-803 cells assessed as accumulation at G1 phase at 0.25 uM after 48 hrs by propidium iodide staining-based flow cytometric analysis (reference value: 46.96 %). The class given is functional.
For series [4], the system named is MGC-803. Put plainly: Induction of apoptosis in human MGC-803 cells assessed as early apoptotic cells at 1 uM measured after 24 hrs by Annexin-V/propidium iodide staining-based flow cytometric analysis (Rvb =0.84%).
Series [5] deals with MGC-803. Put plainly: Induction of apoptosis in human MGC-803 cells assessed as late apoptotic cells at 2.5 uM measured after 24 hrs by Annexin-V/propidium iodide staining-based flow cytometric analysis (Rvb =0.93%).
The test system of series [6] is MGC-803. The series can be described thus: Induction of apoptosis in human MGC-803 cells assessed as necrotic cells at 1 uM measured after 24 hrs by Annexin-V/propidium iodide staining-based flow cytometric analysis (Rvb =6.05%).
Series [7] relates to MGC-803. Put plainly: Induction of apoptosis in human MGC-803 cells assessed as decrease in Bcl-2 expression at 0.5 to 2.5 uM measured after 24 hrs by Western blot analysis. The format is functional, cell-based. The settings on record: dose 0.5-2.5 µM. The method in brief: (§2)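 MGC-803 cells (2×10^6) plated overnight, then treated for 24 h at 0.5, 1.0 or 2.5 µM (test agent) or 5.0 µM (comparator). Whole-cell lysates separated by SDS-PAGE, transferred to PVDF and probed with primary antibodies. AP-linked anti-rabbit IgG, ECL detection, β-actin loading control. Representative of three experiments.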
(In general: A western blot detects proteins with antibodies after separation by electrophoresis.)

A further series concerns Mus musculus. Put plainly: Toxicity against BALB/c nude mouse xenografted with human MGC-803 cells assessed as body weight at 10 mg/kg, ip administered every 2 days and measured 3 times per week for 16 days. The class given is organism-based. As to conditions: in vivo, 384 h, time 16 day. The procedure, abridged:
as §1

Series [8] deals with MGC-803. Put plainly: Induction of apoptosis in human MGC-803 cells assessed as activation of caspase 9 at 2.5 uM incubated for 24 hrs by flow cytometric analysis (reference value: 2.82%). The format is functional.
Series [9] deals with MGC-803. The series can be described thus: Antitumor activity against human MGC-803 cells xenografted in BALB/C nude mouse assessed as tumor growth inhibition at 10 mg/kg, ip administered every 2 days and measured 3 times per week. The class given is functional, organism-based. The settings on record: time 2.0 day. The method in brief: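 Male BALB/c nude mice, 6 weeks old, given 5×10^6 MGC-803 cells s.c. in the flank. When tumors reached about 80 mm3, mice were randomized (n = 6/group) and dosed i.p. every 2 days. Vehicle was 5% DMSO in saline. Drug solutions were 1.0 or 2.0 mg/mL (DMSO/saline). Tumor length and width plus body weight were measured three times weekly; volume = lw²/2. Mean ± SD.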

The next series deals with DU-145. The series can be described thus: Cytotoxicity against human DU145 cells expressing mutant type p53 assessed as reduction in cell viability preincubated for 48 hrs and measured after 4 hrs by MTT assay. The class given is functional, cell-based. The procedure, abridged: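 MTT assay. Cells grown in DMEM (T24, MGC-803, A549, HL-7702), RPMI-1640 (DU145) or DMEM-F12 (PC-3), each with 10% FBS. Exposed to 1.25–20 µM in medium with 1% DMSO for 48 h, then MTT for 4 h. Formazan dissolved in DMSO and read at 570 nm. Five wells per concentration; means ± SD of independent repeats.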

The test system of series [10] is MGC-803. The series can be described thus: Induction of apoptosis in human MGC-803 cells assessed as increase in MDM2 protein expression upto 2.5 uM incubated for 24 hrs by Western blot analysis. The class given is functional, cell-based. The settings on record: dose microM <=2.5, time 24.0 hrs. The procedure, abridged:
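MGC-803 cells (2×10^6) cultured overnight, then exposed 24 h to 0.5, 1.0 or 2.5 μM, or 5.0 μM for the reference agent. Lysates were resolved by SDS-PAGE, transferred to PVDF and probed with primary antibodies. Detection used AP-linked anti-rabbit IgG and ECL. β-actin served as loading control.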

For series [11], the system named is MGC-803. Put plainly: Induction of apoptosis in human MGC-803 cells assessed as increase in Bax expression at 0.5 to 2.5 uM measured after 24 hrs by Western blot analysis. The format is functional, cell-based. As to conditions: dose 0.5-2.5 µM. The procedure, abridged: as §2
Series [12] deals with MGC-803. The series can be described thus: Induction of ROS generation in human MGC-803 cells assessed as intracellular ROS level at 0 to 2.5 uM after 24 hrs by DCFH-DA staining-based flow cytometric analysis. The format is functional, cell-based. The settings on record: dose 0-2.5 µM. The procedure, abridged:
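MGC-803 cells treated at 0.5, 1.0 or 2.5 µM for 24 h, harvested, washed in cold PBS and loaded with DCFH-DA at 37 °C for 30 min in the dark. Washed three times in PBS; fluorescence read by flow cytometry. Representative of three experiments.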

The subject of series [13] is MGC-803. Put plainly: Induction of DNA damage in human MGC-803 cells assessed as increase in p53 level at 2.5 uM measured after 24 hrs by Western blot analysis. The format is functional, cell-based. The method in brief: as §2
Series [14] relates to MGC-803. The series can be described thus: Induction of apoptosis in human MGC-803 cells assessed as nuclear fragmentation incubated at 0.5 to 2.5 uM for 24 hrs by Hoechst 33258 staining based analysis. The format is functional, cell-based. As to conditions: dose 0.5-2.5 µM. The method in brief:
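Cells in six-well plates were treated for the indicated time, then fixed 10 min in 4% paraformaldehyde and washed twice in PBS. Nuclei were stained 5 min with Hoechst 33258, washed twice in PBS and examined by fluorescence microscopy.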

Series [15] concerns MGC-803. Put plainly: Induction of apoptosis in human MGC-803 cells assessed as viable cells at 1 uM measured after 24 hrs by Annexin-V/propidium iodide staining-based flow cytometric analysis (Rvb =92.2 %). As to conditions: MGC-803, 24 h.
The subject of series [16] is MGC-803. Put plainly: Induction of apoptosis in human MGC-803 cells assessed as increase in Bak expression at 0.5 to 2.5 uM measured after 24 hrs by Western blot analysis. As to conditions: dose 0.5-2.5 µM.
Series [17] can be described thus: Induction of mitochondria membrane potential loss in human MGC-803 cells assessed as increase in green fluorescence at 2.5 uM incubated 24 hrs by JC-1 probe based flow cytometry analysis (reference value: 4.67%). The class given is functional.
Series [18] concerns MGC-803. Put plainly: Cell cycle arrest in human MGC-803 cells assessed as accumulation at G1 phase at 0.125 uM after 48 hrs by propidium iodide staining-based flow cytometric analysis (reference value: 46.96 %). The class given is functional.
The test system of series [19] is MGC-803. The series can be described thus: Induction of DNA damage in human MGC-803 cells assessed as increase in gamma H2AX at 2.5 uM measured after 24 hrs by Western blot analysis. The class given is functional, cell-based. The method in brief: as §2

As a reminder, the IC50 is the concentration that inhibits the measured activity by half. In general, viability refers to a read-out of living cells in per cent, often relative to untreated cells. For `NCCCCNc1nc(/C=C/c2ccc([N+](=O)[O-])cc2)nc2ccccc12`, the Activity result is “Non-Toxic” in series [1]; 46.45% with MGC-803 [2]; 7.66% with MGC-803 [3]; 27.5% in the series on MGC-803 [4]; 55.9% in the series with MGC-803 [5]; 2.21% with MGC-803 [6]. For the same molecule, the Activity entry in the series with Mus musculus is “Non-Toxic”; with MGC-803 [8] it was 57.35%; in [17] it was 22.6%; with MGC-803 [18], 35.39%. In addition, the outcome in the series on MGC-803 [7], in the series with MGC-803 [9], with MGC-803 [10], in the series on MGC-803 [11], in the series on MGC-803 [12] and with MGC-803 [13] was Active. Further, the result in the series with MGC-803 [14] and in the series on MGC-803 [19] was Active. In the series on DU-145, the IC50 was 4.15 µM. Moreover, the viability at 1 µM in the series with MGC-803 [15] worked out at 55.3%. Also, the result in the series on MGC-803 [16] was inactive.
